Laboratory results from article PMC5125728 (Cell reports, 2016).
Numbering of substitutions follows the chain as printed. Where no end group is shown, it is not given here. Me2 = dimethyl (dimethyl-lysine)

Key:
[1] = molecular target: PHF20 PHD finger (aa 651-699), wild type (human) (UniProt Q9BVI0); assay: other fluorescence titration
GST-PHF20 PHD = assay: Biotinylated histone peptide pull-down with GST-PHF20 PHD, western blot; assay type: binding, human; conditions: 1 μg biotinylated peptide, 1 μg GST-PHF20 PHD, 50 mM Tris-HCl pH 7.5, 250 mM NaCl, 0.1% NP-40, overnight, streptavidin beads
PHF20 PHD finger (WT) = molecular target: T1, PHF20 PHD finger (WT) (Homo sapiens, UniProt Q9BVI0); assay: Tryptophan fluorescence binding of histone peptides to WT PHF20 PHD finger
T1 sequence (Q9BVI0 651-699): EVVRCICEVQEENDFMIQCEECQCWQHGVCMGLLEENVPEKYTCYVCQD
Outline: (§1)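 The PHF20 PHD (aa 651–699, GST cleaved; mutants by site-directed mutagenesis) was in PBS pH 6.8 with 10 mM DTT at room temperature. Histone peptide was increased progressively. Excitation was at 280 nm and emission was scanned 310–405 nm (0.5-nm steps, 1-s integration, three scans averaged). Kd came from a nonlinear least-squares fit of intensity change, averaged over three separate experiments, with SD between runs.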

[2] = molecular target: T2, E662D mutant of PHF20-PHD (Homo sapiens, UniProt Q9BVI0, E662D); assay: Tryptophan fluorescence binding of histone peptides to E662D mutant of PHF20 PHD
T2 sequence (Q9BVI0 651-699 E662D): T1 sequence (Q9BVI0 651-699) with E12D
Outline: as §1

[3] = test system: E662K mutant of PHF20 PHD finger; assay: NMR and tryptophan fluorescence binding, E662K mutant of PHF20 PHD; design: species or system human; conditions: E662K folded, soluble, stable protein; Figures 4C and 4E
Outline: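 GST-tagged PHF20 PHD (aa 651–699), wild-type or point mutant made by site-directed mutagenesis, was expressed in E. coli Rosetta-2(DE3)pLysS in 15NH4Cl minimal medium with 150 μM ZnCl2, then GST-cleaved. 1H,15N HSQC spectra were collected at 298K (600/500 MHz) as 12-mer histone tail peptides were added stepwise. Shift changes were normalized as √(ΔδH²+(ΔδN/5)²); Kd came from a nonlinear least-squares fit.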

[4] = molecular target: PHF20 PHD finger E662D (human) (UniProt Q9BVI0); assay: other fluorescence titration
PHF20 Tudor2 (aa 58-148) = molecular target: T3, PHF20 Tudor2 (aa 58-148) (human, UniProt Q9BVI0 58-148); assay: NMR titration
T3 sequence (looked up): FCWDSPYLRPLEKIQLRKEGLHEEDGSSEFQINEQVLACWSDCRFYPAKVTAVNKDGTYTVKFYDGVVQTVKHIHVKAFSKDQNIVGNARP

PHF20 PHD finger E662D = molecular target: T4, PHF20 PHD finger E662D (human, UniProt Q9BVI0 651-699, E662D); assay: other fluorescence titration
T4 chain (looked up): T1 sequence (Q9BVI0 651-699) with E12D

[5] = molecular target: T5, PHF20 PHD finger (aa 651-699), wild type (human, UniProt Q9BVI0 651-699); assay: other fluorescence titration
T5 chain (looked up): T1 sequence (Q9BVI0 651-699)

PHF20 PHD finger F665V = molecular target: T6, PHF20 PHD finger F665V (human, UniProt Q9BVI0 651-699, F665V); assay: NMR titration
T6 chain (looked up): T1 sequence (Q9BVI0 651-699) with F15V

PHF20 PHD finger P689L = molecular target: T7, PHF20 PHD finger P689L (human, UniProt Q9BVI0 651-699, P689L); assay: NMR titration
T7 chain (looked up): T1 sequence (Q9BVI0 651-699) with P39L

PHF20 PHD finger R654H = molecular target: T8, PHF20 PHD finger R654H (human, UniProt Q9BVI0 651-699, R654H); assay: NMR titration
T8 chain (looked up): T1 sequence (Q9BVI0 651-699) with R4H

[6] = molecular target: T9, PHF20 PHD finger (residues 646-699) (human, UniProt Q9BVI0 646-699); assay: NMR structure
T9 sequence (looked up): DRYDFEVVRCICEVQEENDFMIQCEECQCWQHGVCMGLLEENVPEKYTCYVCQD

For H3K4me1 peptide (12-mer), the fold weaker than H3K4me2 [1] was 14 fold.

In the case of `C[C@H](N)C(=O)N[C@@H](CCCNC(=N)N)C(=O)N[C@H](C(=O)N[C@@H](CCCCN(C)C)C(=O)N[C@@H](CCC(N)=O)C(=O)N[C@H](C(=O)N[C@@H](C)C(=O)N[C@@H](CCCNC(=N)N)C(=O)N[C@@H](CCCCN)C(=O)N[C@@H](CO)C(=O)N[C@H](C(N)=O)[C@@H](C)O)[C@@H](C)O)[C@@H](C)O` [H3K4me2], the “binding in peptide pull-down” value (GST-PHF20 PHD) is reported as “binds”, the Kd (PHF20 PHD finger (WT)) is reported as 3.6 µM and the Kd [2] is reported as 3.6 µM. For the same molecule, the “interaction with E662K mutant” value [3] was “completely abrogated interaction”.

H3K4me0 peptide (12-mer) was tested, and the fold weaker than H3K4me2 [1] was 20 fold.

For H3K4me3 peptide (12-mer), the fold weaker than H3K4me2 [1] was 6 fold and the Kd [4] was 3.7 µM.

For ARTK(Me2)QTARKSTG (peptide, UniProt P68431 2-13, looked up) [H3K4me2 peptide (aa 1-12)], the Kd (PHF20 Tudor2 (aa 58-148)) was ~1000 µM, the Kd (PHF20 PHD finger E662D) was 3.6 µM and the Kd [5] was 3.6 µM. The “fold decrease of binding compared with WT” value (from here on “fold decrease of binding”) (PHF20 PHD finger F665V) was ~9 fold, the “fold decrease of binding” value (PHF20 PHD finger P689L) was ~17 fold and the “fold decrease of binding” value (PHF20 PHD finger R654H) was ~8 fold.

ARTK(Me2)QTARKST-NH2 [11-residue C-terminally amidated H3K4me2 peptide]: binds [6].
